In ChEMBL document CHEMBL2176987, “Property-based optimization of hydroxamate-based γ-lactam HDAC inhibitors to improve their metabolic stability and pharmacokinetic profiles” (J Med Chem, 2012):

Assays:
[1] = Metabolic stability in ICR mouse liver microsomes at 1 uM measured at 30 min in absence of NADPH; assay type: ADME, Microsome; settings: read-out: Stability
Summary of the method: (§1)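 Test compound at 1 μM incubated with female ICR mouse liver microsomes (0.5 mg protein/mL) for 30 min at 37 °C, with or without NADPH. Result reported as % parent remaining at 30 min.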

[2] = Metabolic stability in ICR mouse liver microsomes at 1 uM measured at 30 min in presence of NADPH; assay type: ADME, Microsome; settings: read-out: Stability; summary of the method: as §1
[3] = Passive permeability of the compound by PAMPA; assay type: ADME; settings: read-out: permeability
Summary of the method: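 PAMPA passive diffusion with compound at a final concentration of 200 μM. Effective permeability Pe (nm/s) and membrane retention R (%) reported. Ranitidine and metoprolol served as controls.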

[4] = Lipophilicity, log D of the compound; assay type: physicochemical; settings: octanol/water
[5] = Oral bioavailability in Balb/c mouse at 30 mg/kg; assay type: ADME, organism-based; settings: in vivo
Summary of the method: (§2)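 Balb/c mice dosed iv at 10 mg/kg or orally (20 or 30 mg/kg). Plasma concentration–time profiles averaged over three animals per time point. Parameters come from noncompartmental analysis. Oral AUC runs 0–5 h and iv AUC runs 0 to infinity.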

[6] = Half life in Balb/c mouse at 30 mg/kg, po; assay type: ADME, organism-based; parameters: dose 30 mg/kg, route oral; settings: in vivo; summary of the method: as §2
[7] = Half life in Balb/c mouse at 10 mg/kg, iv; assay type: ADME, organism-based; parameters: dose 10 mg/kg, route intravenous; settings: in vivo; summary of the method: as §2
[8] = Volume of distribution at steady state in Balb/c mouse at 10 mg/kg, iv; assay type: ADME, organism-based; parameters: dose 10 mg/kg, route intravenous; settings: in vivo, read-out: Vdss; summary of the method: as §2
[9] = Clearance in Balb/c mouse at 10 mg/kg, iv; assay type: ADME, organism-based; parameters: dose 10 mg/kg, route intravenous; settings: in vivo; summary of the method: as §2
[10] = AUC (0 to 5 hrs) in Balb/c mouse at 30 mg/kg, po; assay type: ADME, organism-based; parameters: dose 30 mg/kg, route oral; settings: plasma; summary of the method: as §2
[11] = Cmax in Balb/c mouse at 30 mg/kg, po; assay type: ADME, organism-based; parameters: dose 30 mg/kg, route oral; settings: in vivo; summary of the method: as §2
[12] = Tmax in Balb/c mouse at 30 mg/kg, po; assay type: ADME, organism-based; parameters: dose 30 mg/kg, route oral; settings: in vivo; summary of the method: as §2
[13] = Apparent permeability across apical to basolateral side in human Caco2 cells at 100 uM; assay type: ADME, cell-based; settings: Caco-2
[14] = test system: NUGC-3; test: Cytotoxicity against human NUGC3 cells assessed as growth inhibition by SRB assay; assay type: functional
[15] = test system: HCT-15; test: Cytotoxicity against human HCT15 cells assessed as growth inhibition by SRB assay; assay type: functional
[16] = test system: NCI-H23; test: Cytotoxicity against human NCI-H23 cells assessed as growth inhibition by SRB assay; assay type: functional
[17] = test system: MDA-MB-231; test: Cytotoxicity against human MDA-MB-231 cells assessed as growth inhibition by SRB assay; assay type: functional
[18] = test system: ACHN; test: Cytotoxicity against human ACHN cells assessed as growth inhibition by SRB assay; assay type: functional
[19] = AUC (0 to infinity) in Balb/c mouse at 10 mg/kg, iv; assay type: ADME, organism-based; parameters: time infinity, dose 10 mg/kg, route intravenous; settings: plasma; summary of the method: as §2
[20] = test system: PC-3; test: Cytotoxicity against human PC3 cells assessed as growth inhibition by SRB assay; assay type: functional, cell-based
[21] = Inhibition of HDAC by fluorescence assay
[22] = Oral bioavailability in Balb/c mouse at 20 mg/kg; assay type: ADME, organism-based; settings: in vivo; summary of the method: as §2
[23] = Half life in Balb/c mouse at 20 mg/kg, po; assay type: ADME, organism-based; parameters: dose 20 mg/kg, route oral; settings: in vivo; summary of the method: as §2
[24] = AUC (0 to 5 hrs) in Balb/c mouse at 20 mg/kg, po; assay type: ADME, organism-based; parameters: dose 20 mg/kg, route oral; settings: plasma; summary of the method: as §2
[25] = Cmax in Balb/c mouse at 20 mg/kg, po; assay type: ADME, organism-based; parameters: dose 20 mg/kg, route oral; settings: in vivo; summary of the method: as §2
[26] = Tmax in Balb/c mouse at 20 mg/kg, po; assay type: ADME, organism-based; parameters: dose 20 mg/kg, route oral; settings: in vivo; summary of the method: as §2

Row | Compound | remaining at 0.5 h, 1 µM [1] | remaining at 0.5 h, 1 µM [2] | Papp [3] | logD [4] | IC50 [21] | GI50 [14] | GI50 [15] | GI50 [16] | GI50 [17] | GI50 [18] | GI50 [20] | further results
1 | O=C(CCC1=CCN(Cc2ccc(F)cc2)C1=O)NO | 91.4% | 87.7% | 1.93 ×10⁻⁶ cm/s | 0.571 | 0.06 µM | 6.06 µM | 4.07 µM | 4.67 µM | 1.94 µM | 5.99 µM | 5.31 µM | bioavailability [5]: 30.6%; half-life [6]: 1.1 h; half-life [7]: 2.6 h; Vd [8]: 1.8 L/kg; clearance [9]: 130 mL/min/kg; AUC(0-t) at 4 h [10]: 1180 ng·h/mL; Cmax [11]: 2300 ng/mL; Tmax [12]: 0.25 h; Papp A→B at 100 µM [13]: 7.8 ×10⁻⁶ cm/s; AUC(0-inf) [19]: 1280 ng·h/mL
2 | O=C(CCC1=CCN(Cc2ccc(Br)cc2)C1=O)NO | 100% | 84% | 1.02 ×10⁻⁶ cm/s | 1.26 |  |  |  |  |  |  |  | bioavailability [5]: 44.6%; half-life [6]: 3.1 h; half-life [7]: 2.8 h; Vd [8]: 4.1 L/kg; clearance [9]: 71.7 mL/min/kg; AUC(0-t) at 4 h [10]: 3110 ng·h/mL; Cmax [11]: 2710 ng/mL; Tmax [12]: 0.15 h; AUC(0-inf) [19]: 2330 ng·h/mL
3 | O=C(CCC1=CCN(Cc2cc(C(F)(F)F)cc(C(F)(F)F)c2)C1=O)NO | 40.5% | 35.7% | 2.83 ×10⁻⁶ cm/s | 2.4 |  |  |  |  |  |  |  | 
4 | N#Cc1cccc(CN2CC=C(CCC(=O)NO)C2=O)c1 |  |  |  | 0.236 | 0.16 µM | 4.12 µM | > 10 µM | 4.08 µM | 3.6 µM | 7.75 µM | 7.92 µM | 
5 | N#Cc1ccc(CN2CC=C(CCC(=O)NO)C2=O)cc1 |  |  |  | 0.197 | 0.15 µM | > 10 µM | > 10 µM | 2.32 µM | 5.38 µM | > 10 µM | > 10 µM | 
6 | O=C(CCC1=CCN(CCc2cccc([N+](=O)[O-])c2)C1=O)NO |  |  |  | 0.633 | 1.08 µM | 6.57 µM | > 10 µM | 4.39 µM | 3.18 µM | 5.7 µM | 8.69 µM | 

Continued, in another order:

Row | remaining at 0.5 h, 1 µM [1] | remaining at 0.5 h, 1 µM [2] | Papp [3] | logD [4] | IC50 [21] | Compound | GI50 [14] | GI50 [15] | GI50 [16] | GI50 [17] | GI50 [18] | GI50 [20] | further results
7 | 51% | 38.1% | 6.53 ×10⁻⁶ cm/s | 2.25 |  | CC(C)(C)c1ccc(CCN2CC=C(CCC(=O)NO)C2=O)cc1 |  |  |  |  |  |  | 
8 | 57.6% | 35.3% | 1.5 ×10⁻⁶ cm/s | 2.7 |  | CC(C)(C)c1ccc(CCCN2CC=C(CCC(=O)NO)C2=O)cc1 |  |  |  |  |  |  | 
9 | 34.6% | 24.9% | 0.494 ×10⁻⁶ cm/s | 2.17 |  | O=C(CCC1=CCN(CCCCc2ccc(Cl)cc2)C1=O)NO |  |  |  |  |  |  | 
10 | 79% | 58.2% | 2.19 ×10⁻⁶ cm/s | 2.1 | 0.1 µM | CC(C)(C)c1ccc(CN2CC=C(CCC(=O)NO)C2=O)cc1 | 0.72 µM | 0.57 µM | 0.42 µM | 0.69 µM | 0.86 µM | 1.83 µM | bioavailability [22]: 10.7%; half-life [23]: 13.6 h; AUC(0-t) at 4 h [24]: 739 ng·h/mL; Cmax [25]: 462 ng/mL; Tmax [26]: 0.25 h; half-life [7]: 7.8 h; Vd [8]: 1.6 L/kg; clearance [9]: 48.3 mL/min/kg; AUC(0-inf) [19]: 3440 ng·h/mL
11 |  |  |  | 0.594 | 1.47 µM | O=C(CCC1=CCN(CCc2ccc([N+](=O)[O-])cc2)C1=O)NO | > 10 µM | > 10 µM | 7.8 µM | 4.97 µM | 8.96 µM | > 10 µM | 
